This is an account of results in ChEMBL document CHEMBL4619791, “3-Difluoroalkyl Quaternary Oxindoles Inhibit Macrophage Pyroptosis by Blocking Inflammasome Recruitment of Caspase-1” (ACS Med Chem Lett, 2020).

The structures appear in SMILES notation. Active and inactive are the calls of the source. No cut-off for these calls is given here.

For data set [1], the system named is BMDM. The data set can be described thus: Inhibition of pyroptosis in LPS-primed C57BL/6 mouse primary BMDM assessed as reduction in nigericin-induced cell death by Alamar blue assay. Format: functional, cell-based. A digest of the protocol: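 Primary murine macrophages primed with LPS and stimulated with nigericin across a dose range. IL-1β release, LDH release and Alamar blue measured. Means ± SE, ≥3 experimental replicates.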

The target in the next data set is T1, Caspase-1 (Homo sapiens) (UniProt P29466).
T1 sequence (whole entry): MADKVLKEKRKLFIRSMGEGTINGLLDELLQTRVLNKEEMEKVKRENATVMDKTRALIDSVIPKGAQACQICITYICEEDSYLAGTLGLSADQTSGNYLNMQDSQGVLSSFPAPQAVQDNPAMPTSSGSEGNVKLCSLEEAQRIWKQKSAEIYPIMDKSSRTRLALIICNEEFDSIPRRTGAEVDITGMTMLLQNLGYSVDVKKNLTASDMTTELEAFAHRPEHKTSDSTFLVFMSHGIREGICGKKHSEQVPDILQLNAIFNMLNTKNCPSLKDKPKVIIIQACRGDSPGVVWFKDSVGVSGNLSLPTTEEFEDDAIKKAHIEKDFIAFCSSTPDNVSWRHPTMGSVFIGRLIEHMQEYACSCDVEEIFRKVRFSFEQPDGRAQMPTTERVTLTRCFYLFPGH
The data set can be described thus: Inhibition of ASC-mediated caspase-1 cleavage in human THP1 cells transfected with GFP-tagged ASC at 5 uM FACS analysis. The following applies: THP-1. Format: cell-based. For orientation: Flow cytometry measures light scatter and fluorescence of single cells or particles in a stream.

Another data set relates to THP-1. The data set can be described thus: Inhibition of pyroptosis in LPS-primed human THP1 assessed as reduction in nigericin-induced cell death at 0.1 to 20 uM by LDH assay. The data set is classed as functional, cell-based. Put shortly:
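THP-1 cells induced to pyroptosis. Cell death read by LDH release and pore formation by PI uptake. Means ± SE, ≥3 experimental replicates.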

A further data set concerns Mus musculus. The data set can be described thus: Antiinflammatory activity against LPS-induced sepsis C57BL/6J mouse model assessed as reduction in alveolar exudate at 20 mg/kg, iv administered as single dose for 1 hr prior to LPS challenge and measured after 48 hrs by hematoxylin-eosin staining based inverted microscopy analysis. Format: functional, organism-based.
Data set [2] deals with T2, Caspase-1 (Mus musculus) (UniProt P29452).
T2 sequence (whole entry): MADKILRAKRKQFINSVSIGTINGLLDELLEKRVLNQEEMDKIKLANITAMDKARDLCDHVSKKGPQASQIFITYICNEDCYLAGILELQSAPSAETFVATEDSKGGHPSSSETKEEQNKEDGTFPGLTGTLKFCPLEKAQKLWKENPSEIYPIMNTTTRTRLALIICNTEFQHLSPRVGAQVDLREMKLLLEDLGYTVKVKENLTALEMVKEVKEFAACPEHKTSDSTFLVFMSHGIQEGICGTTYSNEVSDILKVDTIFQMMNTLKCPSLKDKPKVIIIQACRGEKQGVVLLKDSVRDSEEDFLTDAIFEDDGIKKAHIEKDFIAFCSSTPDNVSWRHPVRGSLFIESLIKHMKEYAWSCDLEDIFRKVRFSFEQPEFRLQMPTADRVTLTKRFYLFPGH
The data set can be described thus: Inhibition of caspase-1 activity in LPS-primed immortalized mouse […] cells assessed as reduction in nigericin-induced GSDMD cleavage at 5 uM by Western blot analysis. The data set is classed as cell-based. As to conditions: J774.A1. A digest of the protocol:
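Western blot for GSDMD cleavage in immortalized macrophages, with tubulin as loading control. Representative of n ≥ 3 independent experiments.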
(Immunoblotting shows a protein as a band on a membrane.)

Data set [3] has as its target T3, Gasdermin-D (Mus musculus) (UniProt Q9D8T2).
T3 sequence (whole entry): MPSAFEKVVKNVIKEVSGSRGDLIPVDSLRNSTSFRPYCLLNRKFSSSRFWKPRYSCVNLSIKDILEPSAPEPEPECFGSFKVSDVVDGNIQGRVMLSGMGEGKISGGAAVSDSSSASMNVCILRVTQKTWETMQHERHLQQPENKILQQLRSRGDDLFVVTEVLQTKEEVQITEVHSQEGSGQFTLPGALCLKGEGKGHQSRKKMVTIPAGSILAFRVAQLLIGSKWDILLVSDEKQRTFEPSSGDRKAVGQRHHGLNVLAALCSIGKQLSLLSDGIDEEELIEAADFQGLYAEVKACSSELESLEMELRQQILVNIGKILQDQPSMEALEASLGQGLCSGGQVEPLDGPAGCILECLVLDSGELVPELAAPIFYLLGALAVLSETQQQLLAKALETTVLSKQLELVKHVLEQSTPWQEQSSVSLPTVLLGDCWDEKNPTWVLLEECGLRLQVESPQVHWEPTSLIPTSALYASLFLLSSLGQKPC
The data set can be described thus: Inhibition of GSDMD cytosol-plasma membrane translocation in LPS-primed C57BL/6 mouse primary BMDM at 5 uM followed by nigericin stimulation by immunofluorescence assay. A digest of the protocol: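 Macrophages were LPS-primed, then stimulated with nigericin, in immortalized and primary cells. Anti-GSDMD immunofluorescence, with line-intensity histograms of cytosol versus plasma-membrane localization. Mean ± SEM, n ≥ 3 independent experiments.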

Data set [4] addresses T2, Caspase-1 (Mus musculus). The data set can be described thus: Inhibition of caspase-1 activity in LPS-primed immortalized mouse […] cells assessed as reduction in nigericin-induced caspase-1 cleavage at 5 uM by Western blot analysis. The data set is classed as cell-based. As to conditions: J774.A1. A digest of the protocol:
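Western blot of full-length and cleaved caspase-1 and caspase-8 in J774A.1 cells after nigericin, with tubulin as loading control. Bands quantified as bar graphs.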

In data set [5] the target is T4, Gastrin/cholecystokinin type B receptor (Mus musculus) (UniProt P56481).
T4 sequence (whole entry): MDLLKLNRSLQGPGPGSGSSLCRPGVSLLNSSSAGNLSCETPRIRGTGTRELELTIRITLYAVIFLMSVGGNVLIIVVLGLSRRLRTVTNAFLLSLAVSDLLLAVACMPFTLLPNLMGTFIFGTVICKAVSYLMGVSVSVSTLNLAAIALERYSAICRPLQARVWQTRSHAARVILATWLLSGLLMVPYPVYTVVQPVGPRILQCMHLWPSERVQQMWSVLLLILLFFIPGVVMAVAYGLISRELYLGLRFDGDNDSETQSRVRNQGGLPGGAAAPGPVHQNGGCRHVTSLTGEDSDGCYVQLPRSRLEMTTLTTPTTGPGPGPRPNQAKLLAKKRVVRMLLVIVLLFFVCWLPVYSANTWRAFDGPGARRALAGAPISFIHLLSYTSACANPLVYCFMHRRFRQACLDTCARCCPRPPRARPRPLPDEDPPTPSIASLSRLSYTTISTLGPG
The data set can be described thus: Antagonist activity at CCKB receptor in immortalized mouse […] cells assessed as inhibition of nigericin-induced pyroptosis at 5 uM. As to conditions: J774.A1. Format: cell-based. Put shortly: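 CCKB antagonists netazepide and proglumide were given to immortalized macrophages, with pyroptosis induced by nigericin.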

Data set [6] in a line: Lipid-water partition coefficient, logP of the compound. The data set is classed as physicochemical.
In a further data set the test system is J774.A1. The data set can be described thus: Inhibition of pyroptosis cell death in LPS-primed immortalized mouse […] cells assessed as effect on nigericin-induced cell morphological changes by propidium iodide staining based confocal microscopy. The data set is classed as functional. Put shortly:
(§1)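 Primary BMDM and J774A.1 cells treated with LPS and nigericin. Swelling, bubble formation and propidium iodide uptake visualized by epifluorescence microscopy.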

Data set [7] relates to BMDM. The data set can be described thus: Inhibition of pyroptosis in LPS-primed C57BL/6 mouse primary BMDM assessed as effect on nigericin-induced cell morphological changes at 5 uM by propidium iodide staining based confocal microscopy. The data set is classed as functional. Put shortly:
as §1

What is called logP is the decadic logarithm of the partition coefficient of the neutral form, usually between octanol and water. Read a high logP as higher lipophilicity. Take `CCOC(CN1C(=O)C(NC(=O)Nc2ccc(C)cc2)(C(F)(F)C(=O)Nc2ccc(C)cc2)c2ccccc21)OCC` (stereo unspecified): the inhibition entry with BMDM [1] was “Dose-dependent effect”. Also, the inhibition result (at Caspase-1 (Homo sapiens); in the data set with THP-1; on Caspase-1 (Mus musculus) [2]; in [3]; at Caspase-1 (Mus musculus) [4]; with J774.A1) was “Active” each time. In the data set with BMDM [7], the inhibition entry was “Active”. The outcome in the data set with Mus musculus was Active. For the same compound, the outcome in [5] was inactive. In data set [6], the logP turned out to be 4.1.
